Legend:
[1] = Lipophilicity, logD of compound at 7.4 by the LC/MS based microscale shake flask method; type: physicochemical; conditions: octanol/water, pH 7.4
Procedure, shortened: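 LogD measured by high-throughput microscale shake flask with LC tandem MS quantitation.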

[2] = Metabolic stability in human liver microsomes assessed as intrinsic clearance at 1 uM measured upto 60 mins by LC-MS/MS analysis; type: ADME, Microsome; conditions: read-out: CLH
[3] = Metabolic stability in rat liver microsomes assessed as intrinsic clearance at 1 uM measured upto 60 mins by LC-MS/MS analysis; type: ADME, Microsome; conditions: read-out: CLH
[4] = Apparent permeability from apical to basolateral side in MDCK cells at 10 uM incubated for 3 hrs by LC-MS/MS analysis; type: ADME, cell-based, Canis lupus familiaris; conditions: dog
[5] = Clearance in Sprague-Dawley rat at 0.2 mg/kg, iv measured upto 8 hrs by LC-MS/MS analysis; type: ADME, organism-based; conditions: in vivo
[6] = Oral bioavailability in Sprague-Dawley rat at 1 mg/kg measured upto 8 hrs by LC-MS/MS analysis; type: ADME, organism-based; conditions: in vivo
[7] = Unbound clearance in Sprague-Dawley rat at 1 mg/kg, po measured upto 8 hrs by LC-MS/MS analysis; type: ADME, organism-based; conditions: in vivo
[8] = Clearance in Beagle dog at 1 mg/kg, iv measured upto 24 hrs by LC-MS/MS analysis; type: ADME, organism-based, Canis lupus familiaris; conditions: in vivo
[9] = Oral bioavailability in Beagle dog at 2 mg/kg measured upto 24 hrs by LC-MS/MS analysis; type: ADME, organism-based, Canis lupus familiaris; conditions: in vivo
[10] = Metabolic stability in dog Hepatocyte assessed as intrinsic clearance at 1 uM measured upto 60 mins by LC-MS/MS analysis; type: ADME, cell-based, Canis lupus familiaris; conditions: hepatocytes, read-out: CLH
[11] = Metabolic stability in rat Hepatocyte assessed as intrinsic clearance at 1 uM measured upto 60 mins by LC-MS/MS analysis; type: ADME, cell-based; conditions: hepatocytes, read-out: CLH
[12] = Metabolic stability in human Hepatocyte assessed as intrinsic clearance at 1 uM measured upto 60 mins by LC-MS/MS analysis; type: ADME, cell-based; conditions: hepatocytes, read-out: CLH
[13] = Metabolic stability in dog liver microsomes assessed as intrinsic clearance at 1 uM measured upto 60 mins by LC-MS/MS analysis; type: ADME, Canis lupus familiaris, Microsome; conditions: read-out: CLH
[14] = Metabolic stability in human Hepatocyte assessed as compound hydrolysis at 5 uM incubated for 3 hrs by LC-MS/MS analysis; type: ADME, cell-based; conditions: hepatocytes, read-out: Drug degradation
Procedure, shortened: (§1)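 Compound incubated at 5 μM in cryopreserved hepatocytes (∼1.0 × 10^6 cells/mL) for 3 h; percent amide hydrolysis determined.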

[15] = Metabolic stability in rat Hepatocyte assessed as compound hydrolysis at 5 uM incubated for 3 hrs by LC-MS/MS analysis; type: ADME, cell-based; conditions: hepatocytes, read-out: Drug degradation; procedure, shortened: as §1
[16] = Metabolic stability in dog Hepatocyte assessed as compound hydrolysis at 5 uM incubated for 3 hrs by LC-MS/MS analysis; type: ADME, cell-based, Canis lupus familiaris; conditions: hepatocytes, read-out: Drug degradation; procedure, shortened: as §1
[17] = Oral bioavailability in Beagle dog at 5 mg/kg measured upto 24 hrs by LC-MS/MS analysis; type: ADME, organism-based, Canis lupus familiaris; conditions: in vivo

logD [1]	CLint scaled at 1 µM [2]	CLint scaled at 1 µM [3]	SMILES	other results
3	8.5 mL/min/kg	14 mL/min/kg	Cn1cc(-c2ccnc(-n3ncc4cc(C(C)(C)C)cc(F)c4c3=O)c2CO)cc(NC(=O)[C@H]2C[C@@H]2F)c1=O	Papp A→B at 3 h, 10 µM [4]: 10.8 ×10⁻⁶ cm/s
1.6	8 mL/min/kg	11 mL/min/kg	Cn1cc(-c2ccnc(-n3ncc4cc(C(C)(C)C)cc(F)c4c3=O)c2CO)cc(NC(=O)[C@@H]2C[C@@H]2F)c1=O	Papp A→B at 3 h, 10 µM [4]: 12.1 to 12.5 ×10⁻⁶ cm/s; clearance [5]: 15 mL/min/kg; bioavailability [6]: 40%; CL free [7]: 326 mL/min/kg; clearance [8]: 2 mL/min/kg; bioavailability [9]: 123%; CLint scaled at 1 µM [10]: < 21 mL/min/kg; CLint scaled at 1 µM [11]: 11 mL/min/kg; CLint scaled at 1 µM [12]: 6.2 mL/min/kg; CLint scaled at 1 µM [13]: 20 mL/min/kg; metabolised at 3 h, 5 µM [14]: ≤ 1%; metabolised at 3 h, 5 µM [15]: ≤ 1%; metabolised at 3 h, 5 µM [16]: ≤ 1%
2.5	–	–	Cn1cc(-c2ccnc(N3CCn4c(cc5c4CC(C)(C)C5)C3=O)c2CO)cc(NC(=O)C2(F)CC2)c1=O	–
2	–	–	Cn1cc(-c2cc(F)cc(-n3ncc4cc(C(C)(C)C)cc(F)c4c3=O)c2CO)cc(NC(=O)[C@H]2C[C@H]2F)c1=O	–
2.5	4.6 mL/min/kg	15 mL/min/kg	Cn1cc(-c2ccnc(-n3ncc4cc(C(C)(C)C)cc(F)c4c3=O)c2CO)cc(NC(=O)[C@@H]2C[C@H]2F)c1=O	Papp A→B at 3 h, 10 µM [4]: 14 ×10⁻⁶ cm/s
3.3	–	–	Cn1cc(-c2ccnc(N3CCn4c(cc5c4CC(C)(C)C5)C3=O)c2CO)cc(NC(=O)C2CCC2)c1=O	–
1.2	9.8 mL/min/kg	20 mL/min/kg	Cn1cc(-c2ccnc(N3CCc4c(cc5n4CCCC5)C3=O)c2CO)cc(NC(=O)C2CC2)c1=O	–
1.5	–	–	COCC(=O)Nc1cc(-c2ccnc(N3CCn4c(cc5c4CC(C)(C)C5)C3=O)c2CO)cn(C)c1=O	–
3.2	–	–	CC(C)C(=O)Nc1cc(-c2ccnc(N3CCn4c(cc5c4CC(C)(C)C5)C3=O)c2CO)cn(C)c1=O	–
2.2	–	–	Cn1cc(-c2ccnc(N3CCn4c(cc5c4CC(C)(C)C5)C3=O)c2CO)cc(NC(=O)C2COC2)c1=O	–
2.5	3.2 mL/min/kg	13 mL/min/kg	Cn1cc(-c2ccnc(-n3ncc4cc(C(C)(C)C)cc(F)c4c3=O)c2CO)cc(NC(=O)C2CC2)c1=O	Papp A→B at 3 h, 10 µM [4]: 13.5 ×10⁻⁶ cm/s
1.8	–	–	Cn1cc(-c2ccnc(N3CCn4c(cc5c4CC(C)(C)C5)C3=O)c2CO)cc(NC(=O)C2(O)CC2)c1=O	–
2.8	–	–	Cn1cc(-c2cc(F)cc(-n3ncc4cc(C(C)(C)C)cc(F)c4c3=O)c2CO)cc(NC(=O)[C@@H]2C[C@@H]2F)c1=O	–
2	–	–	Cn1cc(-c2ccnc(N3CCn4c(cc5c4CC(C)(C)C5)C3=O)c2CO)cc(NC(=O)c2cccnc2)c1=O	–
2.5	–	–	Cn1cc(-c2ccnc(N3CCn4c(cc5c4CC(C)(C)C5)C3=O)c2CO)cc(NC(=O)[C@@H]2C[C@@H]2F)c1=O	–
2.3	–	–	Cn1cc(-c2ccnc(N3CCn4c(cc5c4CC(C)(C)C5)C3=O)c2CO)cc(NC(=O)[C@H]2C[C@H]2F)c1=O	–
3	5.3 mL/min/kg	7.2 mL/min/kg	Cn1cc(-c2ccnc(N3CCn4c(cc5c4CC(C)(C)C5)C3=O)c2CO)cc(NC(=O)C2CC2)c1=O	–
2.1	–	–	Cn1cc(-c2ccnc(N3CCn4c(cc5c4CC(C)(C)C5)C3=O)c2CO)cc(NC(=O)[C@@H]2CCCO2)c1=O	–
2.1	–	–	CC(=O)Nc1cc(-c2ccnc(N3CCn4c(cc5c4CC(C)(C)C5)C3=O)c2CO)cn(C)c1=O	–
1.7	7.4 mL/min/kg	16 mL/min/kg	Cn1nc(-c2ccnc(-n3ncc4cc(C(C)(C)C)cc(F)c4c3=O)c2CO)cc(NC(=O)[C@@H]2C[C@@H]2F)c1=O	–
3.4	–	–	Cn1cc(-c2ccnc(N3CCn4c(cc5c4CC(C)(C)C5)C3=O)c2CO)cc(NC(=O)CC2CC2)c1=O	–
1.3	< 3.9 mL/min/kg	13 mL/min/kg	Cn1cc(-c2ccnc(-n3ncc4cc(C(C)(C)C)cc(F)c4c3=O)c2CO)nc(NC(=O)[C@@H]2C[C@@H]2F)c1=O	–
2.3	–	–	Cn1cc(-c2ccnc(N3CCn4c(cc5c4CC(C)(C)C5)C3=O)c2CO)cc(NC(=O)CN2CCOCC2)c1=O	–
2	5.5 mL/min/kg	11 mL/min/kg	Cn1cc(-c2ccnc(-n3ncc4cc(C(C)(C)C)cc(F)c4c3=O)c2CO)cc(NC(=O)[C@H]2C[C@H]2F)c1=O	Papp A→B at 3 h, 10 µM [4]: 6.4 ×10⁻⁶ cm/s
2.5	–	–	CCC(=O)Nc1cc(-c2ccnc(N3CCn4c(cc5c4CC(C)(C)C5)C3=O)c2CO)cn(C)c1=O	–
2.1	7.4 mL/min/kg	8.4 mL/min/kg	Cn1cc(-c2ccnc(-n3ncc4c5c(sc4c3=O)CCCC5)c2CO)cc(NC(=O)C2CC2)c1=O	–
2.6	–	–	CCCC(=O)Nc1cc(-c2ccnc(N3CCn4c(cc5c4CC(C)(C)C5)C3=O)c2CO)cn(C)c1=O	–
1.6	9.5 mL/min/kg	14 mL/min/kg	C[C@H]1CN(C2COC2)CCN1c1ccc(Nc2cc(-c3ccnc(N4CCn5c(cc6c5CC(C)(C)C6)C4=O)c3CO)cn(C)c2=O)nc1 [FENEBRUTINIB]	Papp A→B at 3 h, 10 µM [4]: 15.1 ×10⁻⁶ cm/s; clearance [5]: 22 mL/min/kg; bioavailability [6]: 96%; CL free [7]: 314 mL/min/kg; clearance [8]: 12 mL/min/kg; CLint scaled at 1 µM [10]: < 21 mL/min/kg; CLint scaled at 1 µM [11]: 10 mL/min/kg; bioavailability [17]: 130%; CLint scaled at 1 µM [12]: 9.3 mL/min/kg; CLint scaled at 1 µM [13]: 29 mL/min/kg
